Measurements as given in ChEMBL document CHEMBL3286128 (J Med Chem, 2014).
pEC50, pIC50: −log10 of the molar value. Activity calls are given as the source filed them. The calls are words filed in the database; no cut-off is given here.

How the values were obtained:
[1] = molecular target: T1, Human immunodeficiency virus type 1 integrase (Human immunodeficiency virus 1, UniProt Q7ZJM1)
[2] = molecular target: T1, Human immunodeficiency virus type 1 integrase; test: Inhibition of strand transfer activity of HIV-1 integrase using [gamma-32P]-labeled DNA as substrate
Summary of the method: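 Gel-based assay with radiolabelled oligonucleotide substrate and Mg2+ cofactor, measuring strand transfer by recombinant HIV-1 integrase. IC50 determined.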

[3] = tested on: Human immunodeficiency virus 1; test: Antiviral activity against HIV-1 harboring wild type integrase infected in human HOS cells pretreated with compound for 3 hrs by single-round HIV-1 infectivity assay; assay type: functional, organism-based; details: Human immunodeficiency virus 1, HOS
HOS = test: Cytotoxicity against human HOS cells assessed as ATP level by luciferase reporter assay; assay type: cell-based
Summary of the method: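 HOS cells were exposed to compound and viability was read as ATP level by luciferase reporter. […] SI is CC50 divided by WT-vector EC50.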

[4] = Retention time of the compound by HPLC analysis; assay type: physicochemical
Summary of the method: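 Preparative HPLC run as a linear gradient of solvent B over 30 min, starting at 30% B and ending at 70% or 80% B depending on the compound. Retention time was taken at elution.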

[5] = tested on: Human immunodeficiency virus 1; test: Ratio of EC50 for raltegravir-resistant HIV-1 harboring integrase Y143R mutant infected in human HOS cells to EC50 for HIV-1 harboring integrase wild type integrase infected in human HOS cells; assay type: functional
[6] = Selectivity index, ratio of CC50 for human HOS cells to EC50 for HIV-1 harboring wild type integrase infected in human HOS cells; assay type: toxicity, cell-based; details: read-out: Ratio CC50/EC50
Summary of the method: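 HOS cells were exposed to compound and viability was read as ATP level by luciferase reporter. SI is CC50 divided by WT-vector EC50.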

[7] = tested on: Human immunodeficiency virus 1; test: Antiviral activity against raltegravir-resistant HIV-1 harboring integrase Y143R mutant infected in human HOS cells pretreated with compound for 3 hrs by single-round HIV-1 infectivity assay; assay type: functional, organism-based; details: Human immunodeficiency virus 1, HOS
[8] = tested on: Human immunodeficiency virus 1; test: Antiviral activity against raltegravir-resistant HIV-1 harboring integrase N155H mutant infected in human HOS cells pretreated with compound for 3 hrs by single-round HIV-1 infectivity assay; assay type: functional, organism-based; details: Human immunodeficiency virus 1, HOS
[9] = tested on: Human immunodeficiency virus 1; test: Antiviral activity against raltegravir-resistant HIV-1 harboring integrase G140S/Q148H double mutant infected in human HOS cells pretreated with compound for 3 hrs by single-round HIV-1 infectivity assay; assay type: functional, organism-based; details: Human immunodeficiency virus 1, HOS
[10] = tested on: Human immunodeficiency virus 1; test: Ratio of EC50 for raltegravir-resistant HIV-1 harboring integrase N155H mutant infected in human HOS cells to EC50 for HIV-1 harboring integrase wild type integrase infected in human HOS cells; assay type: functional
[11] = tested on: Human immunodeficiency virus 1; test: Ratio of EC50 for raltegravir-resistant HIV-1 harboring integrase G140S/Q148H double mutant infected in human HOS cells to EC50 for HIV-1 harboring integrase wild type integrase infected in human HOS cells; assay type: functional
[12] = tested on: Human immunodeficiency virus 1; test: Antiviral activity against INSTI-resistant HIV-1 harboring integrase R263K mutant infected in human HOS cells pretreated with compound for 3 hrs by single-round HIV-1 infectivity assay; assay type: functional, organism-based; details: Human immunodeficiency virus 1, HOS
Summary of the method: (§1)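 VSV-g-pseudotyped single-round HIV-1 luciferase vector (WT or mutant IN) made in 293T cells by calcium phosphate transfection, supernatant harvested at 48 h. HOS cells were seeded the day before, then pretreated with compound, 11 serial dilutions from 10 μM to 0.0005 μM, at 37 °C for 3 h. Virus was added and cells kept 48 h at 37 °C. Luciferase was read and normalised to infectivity without compound.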

[13] = tested on: Human immunodeficiency virus 1; test: Antiviral activity against INSTI-resistant HIV-1 harboring integrase G118R mutant infected in human HOS cells pretreated with compound for 3 hrs by single-round HIV-1 infectivity assay; assay type: functional, organism-based; details: Human immunodeficiency virus 1, HOS
Summary of the method: as §1

[14] = tested on: Human immunodeficiency virus 1; test: Ratio of EC50 for INSTI-resistant HIV-1 harboring integrase R263K mutant infected in human HOS cells to EC50 for HIV-1 harboring integrase wild type integrase infected in human HOS cells; assay type: functional
[15] = tested on: Human immunodeficiency virus 1; test: Ratio of EC50 for INSTI-resistant HIV-1 harboring integrase G118R mutant infected in human HOS cells to EC50 for HIV-1 harboring integrase wild type integrase infected in human HOS cells; assay type: functional
[16] = tested on: Human immunodeficiency virus 1; test: Antiviral activity against HIV-1 harboring wild type integrase infected in human HOS cells pretreated with compound for 3 hrs by single-round HIV-1 infectivity assay in presence of 5% fetal bovine serum; assay type: functional, organism-based; details: Human immunodeficiency virus 1, HOS
Summary of the method: as §1

[17] = tested on: Human immunodeficiency virus 1; test: Antiviral activity against HIV-1 harboring wild type integrase infected in human HOS cells pretreated with compound for 3 hrs by single-round HIV-1 infectivity assay in presence of 10% fetal bovine serum; assay type: functional, organism-based; details: Human immunodeficiency virus 1, HOS
Summary of the method: as §1

[18] = tested on: Human immunodeficiency virus 1; test: Antiviral activity against HIV-1 harboring wild type integrase infected in human HOS cells pretreated with compound for 3 hrs by single-round HIV-1 infectivity assay in presence of 15% fetal bovine serum; assay type: functional, organism-based; details: Human immunodeficiency virus 1, HOS
Summary of the method: as §1

[19] = molecular target: Human immunodeficiency virus type 1 reverse transcriptase (Human immunodeficiency virus 1) (UniProt Q72547); test: Inhibition of HIV-1 DNA-dependent DNA polymerase activity of reverse transcriptase after 60 mins by agarose gel electrophoresis
[20] = molecular target: Human immunodeficiency virus type 1 reverse transcriptase (Human immunodeficiency virus 1) (UniProt Q72547); test: Inhibition of HIV-1 reverse transcriptase RNase H activity-mediated -8 cleavage assessed as retention of -17 cleavage at 10 uM by agarose gel electrophoresis

T1 sequence (Q7ZJM1 whole entry): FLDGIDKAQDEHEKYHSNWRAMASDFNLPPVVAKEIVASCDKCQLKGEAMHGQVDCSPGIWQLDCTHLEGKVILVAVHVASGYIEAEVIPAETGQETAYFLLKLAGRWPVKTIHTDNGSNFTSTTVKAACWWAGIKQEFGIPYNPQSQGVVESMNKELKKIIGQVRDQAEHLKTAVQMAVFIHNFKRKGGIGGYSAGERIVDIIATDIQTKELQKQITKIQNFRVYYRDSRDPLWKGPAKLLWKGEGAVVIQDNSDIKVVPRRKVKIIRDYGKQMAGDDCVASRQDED

| Compound | pIC50 [1] | pIC50 [2] | pEC50 [3] | CC50 (HOS) [nM] | Retention_time [4] [min] | Ratio EC50 [5] | selectivity ratio [6] | pEC50 [7] | pEC50 [8] | pEC50 [9] | further results |
| --- | --- | --- | --- | --- | --- | --- | --- | --- | --- | --- | --- |
| NCCNc1c(C(=O)NCc2ccc(F)cc2F)c(=O)n(O)c2ncccc12 | 5.35 | 7.41 | 7.46 | 9600 | 25.9 | – | – | – | – | – | – |
| COC(=O)[C@@H](Nc1c(C(=O)NCc2ccc(F)cc2F)c(=O)n(O)c2ncccc12)c1ccccc1 | – | – | – | > 250000 | 22.6 | – | – | – | – | – | – |
| Nc1ccc(-c2ccc(Nc3c(C(=O)NCc4ccc(F)cc4F)c(=O)n(O)c4ncccc34)cc2)cc1 | 4.10 | 6.89 | 8.20 | > 250000 | 15.6 | 16 | > 39700 | – | – | – | – |
| CC(=O)OCCNc1c(C(=O)NCc2ccc(F)cc2F)c(=O)n(O)c2ncccc12 | 5.28 | 7.57 | 8.35 | > 250000 | 23.6 | 1 | > 55600 | 8.32 | 8.51 | 7.46 | Ratio EC50 [10]: 0.69; Ratio EC50 [11]: 8; pEC50 [12]: 7.80; pEC50 [13]: 7.36; Ratio EC50 [14]: 4; Ratio EC50 [15]: 10; pEC50 [16]: 8.35; pEC50 [17]: 8.35; pEC50 [18]: 8.35; inhibition [19]: Active; inhibition [20]: Active |
| CCCCCNc1c(C(=O)NCc2ccc(F)cc2F)c(=O)n(O)c2ncccc12 | 5.09 | 7.62 | 8.13 | 94000 | 23.7 | – | – | – | – | – | – |
| CNc1c(C(=O)NCc2ccc(F)cc2F)c(=O)n(O)c2ncccc12 | 5.43 | 7.57 | 8.51 | > 250000 | 26.4 | – | – | – | – | – | – |
| COC(=O)[C@H](C)Nc1c(C(=O)NCc2ccc(F)cc2F)c(=O)n(O)c2ncccc12 | – | – | 8.38 | – | 26.4 | – | – | – | – | – | – |
| O=C(NCc1ccc(F)cc1F)c1c(Nc2ccccc2)c2cccnc2n(O)c1=O | 5.16 | 7.74 | 7.85 | > 250000 | 20.2 | – | – | – | – | – | – |
| Nc1c(C(=O)NCc2ccc(F)cc2F)c(=O)n(O)c2ncccc12 | – | – | 8.96 | > 250000 | 19.5 | – | – | – | – | – | pEC50 [12]: 8.19; pEC50 [13]: 7.80; pEC50 [16]: 8.96; pEC50 [17]: 8.96; pEC50 [18]: 8.96; inhibition [19]: Active; inhibition [20]: Active |
| CN(C)c1c(C(=O)NCc2ccc(F)cc2F)c(=O)n(O)c2ncccc12 | 4.68 | 7.06 | 6.57 | 13000 | 21.6 | 1 | 49 | 6.56 | 5.64 | 5.17 | Ratio EC50 [10]: 9; Ratio EC50 [11]: 25 |
| C[C@@H]1CCO[C@H]2Cn3cc(C(=O)NCc4ccc(F)cc4F)c(=O)c(O)c3C(=O)N12 [DOLUTEGRAVIR] | – | – | 8.80 | – | – | – | – | 8.37 | 8.44 | 8.24 | pEC50 [12]: 7.96; pEC50 [13]: 7.89 |
| COC(=O)[C@@H](C)Nc1c(C(=O)NCc2ccc(F)cc2F)c(=O)n(O)c2ncccc12 | – | – | 7.95 | > 250000 | 26.4 | – | – | 8.09 | – | 7.05 | – |
| O=C(NCc1ccc(F)cc1F)c1c(NCCO)c2cccnc2n(O)c1=O | 6.26 | 8.00 | 8.28 | 24000 | 21.6 | 0.88 | 4620 | 8.34 | 7.60 | 7.37 | Ratio EC50 [10]: 5; Ratio EC50 [11]: 8; pEC50 [12]: 7.59; pEC50 [13]: 7.57; Ratio EC50 [14]: 5; Ratio EC50 [15]: 5 |
| O=C(NCc1ccc(F)cc1F)c1c(Nc2ccc(-c3ccccc3)cc2)c2cccnc2n(O)c1=O | 4.28 | 6.47 | 6.43 | > 250000 | 22.8 | 1 | > 672 | – | – | – | – |
| COC(=O)[C@H](CO)Nc1c(C(=O)NCc2ccc(F)cc2F)c(=O)n(O)c2ncccc12 | 5.24 | 8.08 | 8.01 | > 250000 | 15.9 | – | – | – | – | – | – |
| O=C(NCc1ccc(F)cc1F)c1c(N2CCOCC2)c2cccnc2n(O)c1=O | 4.11 | 7.10 | 5.92 | 8400 | 20.5 | 1.5 | 7 | 5.74 | 5.43 | 5.16 | Ratio EC50 [10]: 3; Ratio EC50 [11]: 6 |
| CC(C)Nc1c(C(=O)NCc2ccc(F)cc2F)c(=O)n(O)c2ncccc12 | 5.74 | 7.80 | 8.14 | > 250000 | 17 | – | – | – | – | – | – |
| COC(=O)[C@H](Nc1c(C(=O)NCc2ccc(F)cc2F)c(=O)n(O)c2ncccc12)c1ccccc1 | – | – | 8.13 | – | 26.3 | – | – | – | 7.66 | – | – |
| CCOC(=O)[C@@H]1CCCN1c1c(C(=O)NCc2ccc(F)cc2F)c(=O)n(O)c2ncccc12 | 4.07 | 6.51 | 6.23 | 18000 | 12.5 | 3 | 31 | 5.78 | – | – | – |
| N#Cc1ccc(-c2ccc(Nc3c(C(=O)NCc4ccc(F)cc4F)c(=O)n(O)c4ncccc34)cc2)cc1 | 4.15 | 6.89 | 6.91 | > 250000 | 22.3 | 3 | > 2030 | – | – | – | – |
| COC(=O)[C@@H](CO)Nc1c(C(=O)NCc2ccc(F)cc2F)c(=O)n(O)c2ncccc12 | 5.36 | 7.89 | 7.85 | – | 20.5 | – | – | – | – | – | – |
| O=C(NCc1ccc(F)cc1F)c1c(NCCCCc2ccccc2)c2cccnc2n(O)c1=O | 4.92 | 6.55 | 7.30 | 102000 | 26.7 | 0.8 | 2040 | 7.40 | 6.94 | 6.61 | Ratio EC50 [10]: 2; Ratio EC50 [11]: 5 |
| O=C(NCc1ccc(F)cc1F)c1c(Nc2ccc3c(c2)Cc2ccccc2-3)c2cccnc2n(O)c1=O | 4.34 | 6.08 | 6.77 | > 250000 | 21.3 | 3 | > 1460 | – | – | – | – |
| O=C(NCc1ccc(F)cc1F)c1c(NC2CCCCCC2)c2cccnc2n(O)c1=O | 4.89 | 6.34 | 7.92 | 68000 | 25.8 | 0.55 | 5670 | 8.18 | 7.85 | 7.46 | Ratio EC50 [10]: 1; Ratio EC50 [11]: 3 |
| O=C(NCc1ccc(F)cc1F)c1c(NCCc2ccccc2)c2cccnc2n(O)c1=O | 5.10 | 7.30 | 7.85 | > 250000 | 22 | – | – | – | – | – | – |
